Our source for the folding enthalpy and Tm values is the array DNA melting data of Ke et al. (doi:10.1101/2024.01.08.574731).

Series [1] in a line: folding enthalpy; higher = less favourable; fluorescence melt of hairpins on a sequencing array, two-state fit. The following applies: sodium 0.088 M. An outline of the steps: (§1)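 Bootstrapped two-state fits yielded melting temperature and folding enthalpy for library hairpins. Cy3 fluorescence, with annealed Cy3 and quencher oligos, was imaged on a sequenced MiSeq flow cell in 50 mM Na-HEPES pH 8.0, 25 mM NaCl in 2.5 °C steps up to 60 °C, and normalised to pre-quench Cy3 and to control constructs. Four replicates were combined by inverse variance, and fitted temperatures were raised by 9.35 °C to match UV melts.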

A short description of series [2]: melting temperature; fluorescence melt of hairpins on a sequencing array, two-state fit, raised by 9.35 °C to match UV melts. The conditions noted are these: sodium 0.088 M. An outline of the steps:
as §1

As to GGATTTCCGAAAGGATCC (((..(((....)))))), the folding enthalpy in series [1] is -17.6 kcal/mol. The Tm in series [2] was found to be 34.2 °C.
On the same counts, the results for GGCTAGGGAAACCTAGTC (.(((((....))))).) are -41.7 kcal/mol and 48.8 °C.
On the same counts, the results for GATCTTCGCAAAGATC ((((((....)))))) are -28.3 kcal/mol and 45.5 °C.
In the same order, the values of GCGATTGGAAACAATTGC ((.((((....)))).)) are -35.4 kcal/mol and 49.7 °C.
As for GTCCAAGGAAACCTGGAC (((((.(....).))))), the folding enthalpy in series [1] was -27.7 kcal/mol. In addition, the Tm in series [2] is 46.8 °C.
On the same counts, the results for GGTAACGAAAGTTACC ((((((....)))))) are -34.7 kcal/mol and 64.1 °C.
GTCTCACGAAAGTGGGAC (((.(((....))).))): the folding enthalpy in series [1] was -41.5 kcal/mol. Also, the Tm in series [2] worked out at 60.3 °C.
GATCATATGATGATC ((((((...)))))): the folding enthalpy in series [1] was -31.3 kcal/mol. In series [2], the Tm stood at 48.1 °C.
As to GGAGCAGGAAACTACTCC ((((.((....)).)))), the folding enthalpy in series [1] is -27.4 kcal/mol. Moreover, the Tm in series [2] is 41.1 °C.
On the same counts, the results for GACCGCCGAAAGGCTGTC (((.(((....))).))) are -20.6 kcal/mol and 55.5 °C.
Regarding GCTAGCGAAAGCTTAAGC ((((((....)))..))), the folding enthalpy in series [1] is -16.9 kcal/mol. Moreover, the Tm in series [2] came to 43.2 °C.
For the sequence GATCGAACTCTCGATC ((((((....)))))), in series [1], the folding enthalpy was -35.6 kcal/mol. Further, the Tm in series [2] is 49.7 °C.
On the same counts, the results for GGTAGGCGAAAGCCACC (((.(((....)))))) are -16 kcal/mol and 58.2 °C.
On the same counts, the results for GATGTTGGAAACAATGTC ((..(((....)))..)) are -17.1 kcal/mol and 31.1 °C.
For GATCACTTTGGTGATC ((((((....)))))), in series [1], the folding enthalpy was -42.3 kcal/mol. Also, the Tm in series [2] was 57.8 °C.
In the same order, the values of GCATTGGCGAAAGCCTGC (((..(((....)))))) are -15.1 kcal/mol and 44.3 °C.
With GCAATGCCGAAAGGCTGC (((..(((....)))))), in series [1], the folding enthalpy is -15.6 kcal/mol. Moreover, the Tm in series [2] came to 49.1 °C.
In the same order, the values of GTTAGCCGAAAGGCAAAC (((.(((....))).))) are -18.1 kcal/mol and 48.6 °C.
On the same counts, the results for GCAATGGGAAACCATTAC (.(((((....))))).) are -14.9 kcal/mol and 33.9 °C.
As to GTGGTGAAAACCAC (((((....))))), the folding enthalpy in series [1] was -27.3 kcal/mol. Also, in series [2], the Tm amounted to 58 °C.
On the same counts, the results for GCCCGGCGAAAGCTGTGC ((.(.((....)).).)) are -19.7 kcal/mol and 40.9 °C.
On the same counts, the results for GATCGAACCATCGATC ((((((....)))))) are -41.6 kcal/mol and 50.4 °C.
On the same counts, the results for GATGACGAAAGTCTATC ((((((....))).))) are -16.4 kcal/mol and 39 °C.
On to GCATTCCCGAAAGGGTGC (((..(((....)))))), for which the folding enthalpy in series [1] is -20.9 kcal/mol. In addition, the Tm in series [2] was 43.5 °C.
In the case of GCATTCGAAAGAAATGC ((((((....))).))), the folding enthalpy in series [1] is -30.4 kcal/mol. In series [2], the Tm was found to be 49 °C.
On the same counts, the results for GAGGTCGGAAACGGCTTC ((.(.((....)).).)) are -20.5 kcal/mol and 36.1 °C.
In the same order, the values of GTAATCGAAAGATGGTAC ((((((....)))..))) are -12.8 kcal/mol and 25 °C.
In the same order, the values of GCACAGAAATGTGC (((((....))))) are -33.9 kcal/mol and 57.2 °C.
Turning to GACTGCGAAAGCAGGGTC ((((((....)))..))), in series [1], the folding enthalpy was -12.4 kcal/mol. Further, the Tm in series [2] amounted to 62.2 °C.
For GGAGCTGGAAACAGTTCC (((.(((....))).))), the folding enthalpy in series [1] was -37 kcal/mol. In series [2], the Tm stood at 50 °C.
Consider CCCCAGAAATGGGG (((((....))))), for which, in series [1], the folding enthalpy was -16 kcal/mol. The Tm in series [2] was determined as 52.2 °C.
On the same counts, the results for GAGTACGGAAACGCACTC ((((.((....)).)))) are -31.6 kcal/mol and 45.3 °C.
On the same counts, the results for GGTTGGGGAAACCTGACC (((..((....))..))) are -22.5 kcal/mol and 44.1 °C.
In the same order, the values of GTAAGAGGAAACCCTTAC (((((.(....).))))) are -19.6 kcal/mol and 31.4 °C.
Take GATCAGATAGCTGATC ((((((....)))))): the folding enthalpy in series [1] was -38 kcal/mol. Moreover, in series [2], the Tm came out at 46.8 °C.
On the same counts, the results for GGACCTCGAAAGAGTTCC (((.(((....))).))) are -27.2 kcal/mol and 45 °C.
On to GCGACACGAAAGTGCCGC (((.(((....))).))), for which, in series [1], the folding enthalpy was -38.8 kcal/mol. In addition, the Tm in series [2] is 64.3 °C.
Turning to GCGGCCGAAAGGCTTCGC ((((((....)))..))), the folding enthalpy in series [1] was -17.1 kcal/mol. Besides, the Tm in series [2] turned out to be 53.5 °C.
Consider GCCTCCGAAAGGAATGGC ((((((....)))..))), for which the folding enthalpy in series [1] was -23 kcal/mol. For the same sequence, in series [2], the Tm was found to be 49.9 °C.
In the same order, the values of GAAAGCCCGAAAGGGTTC (((..(((....)))))) are -10.6 kcal/mol and 27.9 °C.
On the same counts, the results for GCATCGGGAAACCGACGC ((.((((....)))).)) are -42.1 kcal/mol and 50.4 °C.
Consider GATCCTCAGAGGATC ((((((...)))))), for which, in series [1], the folding enthalpy is -31.6 kcal/mol. In series [2], the Tm turned out to be 52.1 °C.
As for GATCACAGTGTGATC ((((((...)))))), the folding enthalpy in series [1] was -39.9 kcal/mol. Moreover, the Tm in series [2] was found to be 56.6 °C.
In the same order, the values of GATCGGTGTGCCGATC ((((((....)))))) are -33.2 kcal/mol and 64.8 °C.
On the same counts, the results for GCGCGGCGAAAGCCTCGC (((.(((....))).))) are -26.2 kcal/mol and 66.7 °C.
Turning to GCAAAGCGAAAGCTCAGC ((..(((....)))..)), the folding enthalpy in series [1] is -10.8 kcal/mol. Besides, the Tm in series [2] stood at 33.6 °C.
For the sequence GTTCGCGAAAGCGGGAAC ((((((....)))..))), the folding enthalpy in series [1] is -11.8 kcal/mol. Also, the Tm in series [2] was determined as 40.7 °C.
Take GCAACTCGAAAGAGTGC (((.(((....)))))): the folding enthalpy in series [1] was -33.5 kcal/mol. Besides, in series [2], the Tm worked out at 55.8 °C.
As for GCGAGGACGAAAGTCCGC (((..(((....)))))), the folding enthalpy in series [1] was -8.47 kcal/mol. For the same sequence, in series [2], the Tm turned out to be 56.2 °C.
In the same order, the values of GATCGGCGGCCGATC ((((((...)))))) are -49.3 kcal/mol and 58.1 °C.
On the same counts, the results for GGTACCGGAAACGGTATC (.(((((....))))).) are -23.9 kcal/mol and 51.6 °C.
Regarding GCTTTGCGAAAGCTGAGC (((..((....))..))), the folding enthalpy in series [1] is -15.2 kcal/mol. Besides, the Tm in series [2] was 56.8 °C.
For the sequence GCGTAGACACGC ((((....)))), the folding enthalpy in series [1] is -19.8 kcal/mol. Moreover, in series [2], the Tm came out at 50.7 °C.
On the same counts, the results for GCGGAAGCGAAAGCTCGC (((..(((....)))))) are -31.5 kcal/mol and 52.1 °C.
On the same counts, the results for CGAGGCGGAAACGCTTCG (((.(((....))).))) are -35.3 kcal/mol and 55.3 °C.
On the same counts, the results for GCGATGAAAATCGC (((((....))))) are -31.7 kcal/mol and 61.6 °C.
Regarding GATCTCAACGGAGATC ((((((....)))))), in series [1], the folding enthalpy was -35 kcal/mol. For the same sequence, the Tm in series [2] is 52.3 °C.
In the case of GTAGCAGGAAACCGCTAC (((((.(....).))))), the folding enthalpy in series [1] was -32.4 kcal/mol. Moreover, the Tm in series [2] worked out at 48.5 °C.
GTACGTGGAAACACGTAC (((((((....))))))): the folding enthalpy in series [1] is -46.8 kcal/mol. Moreover, the Tm in series [2] is 63.8 °C.
As for GTGCCGGGAAACCGGCGC (.(((((....))))).), the folding enthalpy in series [1] was -18.2 kcal/mol. For the same sequence, the Tm in series [2] stood at 67.3 °C.
Turning to GCCTGTGGAAACGTAGGC ((((..(....)..)))), the folding enthalpy in series [1] is -28 kcal/mol. For the same sequence, the Tm in series [2] was 48.2 °C.
In the same order, the values of GGTAATCGAAAGATAACC (((.(((....))).))) are -26.3 kcal/mol and 41.7 °C.
Take GATCGGCAAGCCGATC ((((((....)))))): the folding enthalpy in series [1] was -30.5 kcal/mol. Also, in series [2], the Tm was 67 °C.
Turning to GCCACGCGAAAGCATCGC ((.(.((....)).).)), the folding enthalpy in series [1] was -7.48 kcal/mol. Besides, the Tm in series [2] was determined as 24 °C.
In the same order, the values of TTTCAGAAATGAAA (((((....))))) are -5.49 kcal/mol and 18 °C.
For the sequence GCTCTGCGAAAGCGGGGC ((.(.((....)).).)), the folding enthalpy in series [1] is -27.6 kcal/mol. Besides, the Tm in series [2] amounted to 63.4 °C.
Take GATCCACGCGTGGATC ((((((....)))))): the folding enthalpy in series [1] was -49.9 kcal/mol. The Tm in series [2] turned out to be 64.4 °C.
On the same counts, the results for GCGAGTGCTCGC ((((....)))) are -26.2 kcal/mol and 52 °C.
On the same counts, the results for GACGGAGGAAACTCTGTC (((.(((....))).))) are -39.4 kcal/mol and 48 °C.
On the same counts, the results for GCGTCCGAAAGGATCCGC ((((((....)))..))) are -21.2 kcal/mol and 44.7 °C.
As to GATCCCGAGGGGATC ((((((...)))))), the folding enthalpy in series [1] was -42.5 kcal/mol. Besides, in series [2], the Tm turned out to be 62.6 °C.
On the same counts, the results for GATCTCAAATGAGATC ((((((....)))))) are -37.8 kcal/mol and 50 °C.
On to GATCACCTCTGTGATC ((((((....)))))), for which, in series [1], the folding enthalpy is -42.2 kcal/mol. For the same sequence, the Tm in series [2] turned out to be 55 °C.
For the sequence GCGCAGCGAAAGCAGAGC ((.(.((....)).).)), the folding enthalpy in series [1] is -15.7 kcal/mol. In series [2], the Tm was found to be 54.6 °C.
